# Assay outcomes deposited in PubChem BioAssay by several laboratories.
# PMI act = activators of human PMI, primary screen, biochemical, fluorescence intensity, near-Km mannose 6-phosphate | 190,000 tested, 0.005% active | purified human PMI, coupled resazurin fluorescence, 20 min; stronger effect = higher value; 1 = vehicle control, 0 substrate-free wells | activation factor at 20 µM;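 active means activation factor of 2 or more at 20 µM, relative to plate controls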
# Target sequence (P34949 whole entry, looked up): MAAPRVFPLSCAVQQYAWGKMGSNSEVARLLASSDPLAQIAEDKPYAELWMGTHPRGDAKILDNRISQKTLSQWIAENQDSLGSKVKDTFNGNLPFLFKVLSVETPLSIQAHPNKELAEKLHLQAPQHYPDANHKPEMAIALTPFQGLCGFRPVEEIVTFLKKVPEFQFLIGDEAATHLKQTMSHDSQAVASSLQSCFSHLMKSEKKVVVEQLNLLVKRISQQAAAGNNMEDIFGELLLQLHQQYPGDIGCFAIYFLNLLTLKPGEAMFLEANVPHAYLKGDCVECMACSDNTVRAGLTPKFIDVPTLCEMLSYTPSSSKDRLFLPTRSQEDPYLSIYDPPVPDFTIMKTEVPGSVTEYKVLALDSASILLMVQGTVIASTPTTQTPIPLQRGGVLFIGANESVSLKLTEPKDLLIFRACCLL
# PMI act hi M6P = human PMI activators, high substrate, primary screen, biochemical, fluorescence intensity, near-saturating mannose 6-phosphate; Mannose-6-phosphate isomerase (Homo sapiens), P34949; 190,000 tested, 0.34% active; coupled PMI enzyme assay, resazurin fluorescence, 20 min; stronger effect = higher value; 1 = untreated enzyme, 0 = substrate-free blank; activation factor at 20 µM;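 active means activation factor of 2 or more at 20 µM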
#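 Technique: Diaphorase-driven resazurin-to-resorufin fluorescence, excitation 544, emission 590 nm | Assay system: Human PMI in coupled enzyme assay | Times: Enzyme reaction with compound 20 min at room temperature | Medium: HEPES-buffered pH 7.4 with magnesium and detergent | Reagent: Mannose-6-phosphate 1.0 mM (near-saturating) plus 0.22 mM NADP+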
# PTEN del growth = growth suppression of PTEN-null HCT116, primary screen, cell-based, CellTiter-Glo | HCT116 PTEN-null viability, 60 h; stronger effect = lower value | AID 827, 2007 | viability, % at 10 µM | 140,000 tested, 1.2% active;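 active means viability at or below a set limit, 4 SD under the median of all tested compounds, cut at about 3.7% in these data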;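 further: PTEN knockout HCT116 line with beta catenin targeted HCT116 as companion control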
# HCT116 bCat-KO = primary screen for growth suppressors in beta-catenin knockout HCT116 cells (colon tumor, human); HCT116 beta-catenin knockout viability, CellTiter-Glo, 60 h; stronger effect = lower value; 140,000 tested, 1.5% active; viability, % at 10 µM;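 active means viability at or under a set limit, the compound median less 4 SD, cut at about 6% in these data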;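 further: 0% = Hyamine 1622 control at 20 µM and 100% = untreated cell control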
# L major viab = Leishmania major promastigote growth inhibition, primary screen. Leishmania major promastigotes, resazurin fluorescence viability. inhibition, % at 10 µM. 200,000 tested, 9% active. AID 1063, 2008; in the data active means inhibition above about 50%;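 further: promastigotes grown with compound for 44 hours at 28 °C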
# Numbers without * were called inactive; . = no result shown. Sampled rows, rich in hits. Any-hit rate of the full collection: about 9.6%.
SMILES,PMI act,PMI act hi M6P,PTEN del growth,HCT116 bCat-KO,L major viab
Oc1c(C(Nc2ccccn2)c2cccnc2)cc(Cl)c2cccnc12 (stereo unspecified),0.8,0.6,4,3.6*,94*
COc1cccc(/C=N/NC(=O)CSc2ccccc2C)c1O,1.1,1.2,10,9,98*
O=c1cc(N2CCOCC2)cnn1-c1ccccc1,1.1,1,89,96,-10
Cn1cnc([N+](=O)[O-])c1Oc1cccc2ccccc12,1,0.7,7,7,73*
CCOC(=O)C1=C(CC)Nc2ccccc2N/C1=N\S(=O)(=O)c1cc(Br)ccc1Br,1.2,1.1,.,.,3
CC(=O)c1c(C)nc2ccc(Cl)cn12,1,0.9,95,97,-6
COc1cc(CNCCSc2nnnn2C)cc(Br)c1OCc1ccccc1F,0.9,1,99,100,90*
O=C(CSc1ccc(Cl)cc1)Nc1ccc(NC(=O)c2ccco2)cc1,0.8,0.8,100,104,4
CCCN1C/C(=C/c2cccc([N+](=O)[O-])c2)C(=O)/C(=C/c2cccc([N+](=O)[O-])c2)C1,1,1,2.0*,2.6*,101*
CCCCn1c2c(c(=N)c3c1CCC3)CCC2,1,0.9,31,18,100*
CN(CC(=O)Nc1ccc(S(=O)(=O)N2CCCC2)cc1)Cc1ccc(Cl)cc1Cl,0.8,0.9,72,80,86*
COC(=O)c1ccc(/C=N/Nc2nc(N3CCCCC3)nc(N3CCCCC3)n2)cc1,1,0.9,.,.,78*
OC(COc1c(F)cc(Br)cc1F)CN1CCN(c2ccc(F)cc2)CC1 (stereo unspecified),0.9,1,89,86,87*
CN1C(=O)/C(=C2\SC(=S)N(CC3CCCO3)C2=O)c2ccccc21 (stereo unspecified),1,1,75,68,34
Cc1ccccc1N1CCN(Cc2c[nH]c3ccccc23)CC1,1,1,34,30,71*
CCOC(=O)Cn1c(=S)[nH]c2c(oc3ccc(Cl)cc32)c1=O,1,1.1,101,91,-5
Cc1ccc2nc(/C(C#N)=C\c3ccc(Oc4ccc([N+](=O)[O-])cn4)cc3)[nH]c2c1,0.9,0.7,24,49,99*
O=C(N/N=C/c1ccc(Br)s1)c1c[nH]c2ccccc12,1.1,0.9,59,69,8
OC(CON=C1c2ccccc2-c2ccccc21)CN1CCNCC1 (stereo unspecified),1,1,.,.,92*
Cc1ccc(C)c(OCCOCCN2CCOCC2)c1,0.9,1,88,102,92*
CCOC(=O)C1=C(N)n2c(s/c(=C/c3ccco3)c2=O)=C(C(=O)OC)C1c1ccco1 (stereo unspecified),0.8,0.9,2.4*,2.2*,13
CC(NC(=O)Cn1cccc1C(=O)c1ccccc1)c1ccc2c(c1)OCCO2 (stereo unspecified),1,1,.,.,89*
COc1ccccc1OCC(=O)N/N=C1/SCC(=O)N1Cc1ccccc1,1,1,83,79,8
CCCN(CC(=O)Nc1cc(Cl)cc(Cl)c1)CC(=O)Nc1ccc(F)c(F)c1F,0.8,0.9,6,11,63*
O=C(NCC1CCCO1)c1ccc2c(=O)n(CCc3ccccc3)c(=O)[nH]c2c1 (stereo unspecified),1,0.9,92,95,-2
COc1ccc(C2C(C#N)=C(N)OC3=C2C(=O)CC(C)(C)C3)cc1Cn1cc([N+](=O)[O-])cn1 (stereo unspecified),0.9,0.9,85,83,7
Cc1ccc(/C(O)=C2\C(=O)C(=O)N(CC(C)O)C2c2ccc(N(C)C)cc2)cc1 (stereo unspecified),1.2,1.3,101,96,-3
Cc1ccc(NC(=O)/C(=C/c2cccc(Br)c2)NC(=O)c2ccco2)cc1,0.9,0.8,83,90,90*
CC1CC(C)CN(CC(O)COCCOc2ccc(Br)cc2)C1 (stereo unspecified),1.2,1,72,70,92*
